Results taken from ChEMBL document CHEMBL3596168, “Novel inhibitors of RANKL-induced osteoclastogenesis: Design, synthesis, and biological evaluation of 6-(2,4-difluorophenyl)-3-phenyl-2H-benzo[e][1,3]oxazine-2,4(3H)-diones” (Bioorg Med Chem, 2015).
Calls of active or inactive are those of the source. The rule behind the calls is not given here.

Experiments:
[1] = Cytotoxicity against mouse RAW264.7 cells assessed as cell viability at 5 uM after 24 hrs by MTT assay relative to control; type: cell-based; conditions: read-out: Activity
Outline: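 RAW264.7 cells, 1 × 10⁴ per well in DMEM with 10% FBS, were exposed to compounds for 24 h. MTT (500 µg/mL) was then added for 1 h at 37 °C, formazan was dissolved in DMSO, and absorbance was read at 540 nm. Viability at 5 µM is relative to untreated control. At least three independent experiments, mean ± SD.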

[2] = molecular target: T1, Tumor necrosis factor ligand superfamily member 11 (Mus musculus) (UniProt O35235); assay: Inhibition of recombinant mouse RANKL-induced osteoclastogenesis of mouse RAW264.7 cells assessed as reduction of TRAP-positive multinucleated cells at 5 uM after 4 days by light microscopic analysis relative to control; type: cell-based
T1 sequence (whole entry): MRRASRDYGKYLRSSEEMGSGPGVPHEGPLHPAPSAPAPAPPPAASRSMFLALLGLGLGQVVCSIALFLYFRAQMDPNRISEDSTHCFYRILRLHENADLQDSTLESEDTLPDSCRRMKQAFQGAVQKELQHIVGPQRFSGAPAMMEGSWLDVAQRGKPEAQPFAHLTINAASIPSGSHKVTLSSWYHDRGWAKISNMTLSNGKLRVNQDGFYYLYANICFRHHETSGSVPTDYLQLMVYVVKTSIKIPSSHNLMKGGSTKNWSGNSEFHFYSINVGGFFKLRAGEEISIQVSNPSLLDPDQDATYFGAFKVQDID
Outline: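 RAW264.7 cells were cultured 4 days in α-MEM with 10% FBS, 2 mM L-glutamine and RANKL 100 ng/mL, with or without compound at 5 µM. Medium was changed on day 2. Cells were fixed in acetone/citrate/formaldehyde and stained for TRAP for 1 h at 37 °C. TRAP+ cells with three or more nuclei were counted by light microscopy. Inhibition = 100% − MNCs (%). At least three independent experiments.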

[3] = molecular target: T1, Tumor necrosis factor ligand superfamily member 11 (Mus musculus); assay: Inhibition of recombinant mouse RANKL-induced TRAP activity in mouse RAW264.7 cells using 4-nitrophenyl phosphate as TRAP substrate preincubated for 4 days followed by substrate addition measured after 15 mins by ELISA reader analysis; type: cell-based
Outline: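 RAW264.7 cells (2 × 10⁴ per well) were cultured 4 days in α-MEM with 10% FBS, 2 mM L-glutamine and murine RANKL 100 ng/mL, with or without compound. Cells were lysed in 0.1% Triton X-100/50 mM Tris-HCl pH 7.2 on ice. They were incubated with 2 mg/mL 4-nitrophenyl phosphate in 0.09 M citrate for 15 min at 37 °C, stopped with 0.1 N NaOH, and read at 405 nm. Protein was measured by BCA.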

[4] = molecular target: T1, Tumor necrosis factor ligand superfamily member 11 (Mus musculus); assay: Inhibition of recombinant mouse RANKL-induced osteoclastogenesis of mouse RAW264.7 cells assessed as suppression of cathepsin K mRNA expression at 2.5 to 5 uM preincubated for 1 hr followed by RANKL addition measured after 24 hrs by RT-PCR analysis; type: cell-based
Outline: (§1)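 RAW264.7 cells (1 × 10⁵ per dish) were serum-starved 24 h in α-MEM, pretreated with compound for 1 h, then given RANKL (100 ng/mL) for 24 h. Total RNA (2 µg) was reverse-transcribed with oligo(dT) and amplified with mouse-specific primers. Products were resolved on 1.5% agarose with EtBr and densities normalized to GAPDH, as % of control. At least two independent experiments.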

[5] = molecular target: T1, Tumor necrosis factor ligand superfamily member 11 (Mus musculus); assay: Inhibition of recombinant mouse RANKL-induced osteoclastogenesis of mouse RAW264.7 cells assessed as suppression of NFATc1 mRNA expression at 2.5 to 5 uM preincubated for 1 hr followed by RANKL addition measured after 24 hrs by RT-PCR analysis; type: cell-based; outline: as §1
[6] = molecular target: T1, Tumor necrosis factor ligand superfamily member 11 (Mus musculus); assay: Inhibition of recombinant mouse RANKL-induced osteoclastogenesis of mouse RAW264.7 cells assessed as suppression of TRAP mRNA expression at 2.5 to 5 uM preincubated for 1 hr followed by RANKL addition measured after 24 hrs by RT-PCR analysis; type: cell-based; outline: as §1
[7] = molecular target: T1, Tumor necrosis factor ligand superfamily member 11 (Mus musculus); assay: Inhibition of recombinant mouse RANKL-induced osteoclastogenesis of mouse RAW264.7 cells assessed as suppression of c-fos mRNA expression at 2.5 to 5 uM preincubated for 1 hr followed by RANKL addition measured after 24 hrs by RT-PCR analysis; type: cell-based; outline: as §1
[8] = molecular target: T1, Tumor necrosis factor ligand superfamily member 11 (Mus musculus); assay: Inhibition of recombinant mouse RANKL-induced NF-kappaB expression in nuclear extracts of mouse RAW264.7 cells assessed as decrease in ratio of NFATc1 to TBP level at 5 uM preincubated for 1 hr followed by RANKL addition measured after 24 hrs by Western blot analysis relative to control
Outline: (§2)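 RAW264.7 cells (1 × 10⁵ per dish) grew in DMEM/10% FBS for 24 h. They were pretreated with compound in α-MEM/10% FBS for 1 h, then given RANKL (100 ng/mL) for 24 h. Nuclear extracts (18 µg protein) were run on 12% SDS–PAGE and immunoblotted for NF-κB p65, NFATc1 and TBP (loading reference) with ECL detection. More than two cultures.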

[9] = molecular target: T1, Tumor necrosis factor ligand superfamily member 11 (Mus musculus); assay: Inhibition of recombinant mouse RANKL-induced bone resorptive activity of mature osteoclasts derived from mouse RAW264.7 cells assessed as attenuation of resorbing pit formation on dentine slices after 4 days by toluidine blue staining assay; type: tissue-based
Outline: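 Cells (1 × 10⁴ per well) were seeded on dentine slices in α-MEM with 10% FBS, 2 mM L-glutamine and RANKL 100 ng/mL, plus compound at 7.5, 5 or 2.5 µM. Medium was refreshed every 2 days. On day 4 cells were removed with 1 M NH₄OH and slices stained with 0.1% toluidine blue. Resorbed/total area was expressed as % of control, from more than 6 slices.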

[10] = molecular target: T1, Tumor necrosis factor ligand superfamily member 11 (Mus musculus); assay: Inhibition of recombinant mouse RANKL-induced NF-kappaB expression in nucleus of mouse RAW264.7 cells at 5 uM preincubated for 1 hr followed by RANKL addition measured after 24 hrs by ELISA plate analysis; type: cell-based
Outline: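 Cells were pretreated 1 h with compound in α-MEM/10% FBS, then stimulated with RANKL (100 ng/mL) for 24 h. NF-κB p65 DNA binding in nuclear extracts was measured on plates coated with the response element, using primary plus tagged secondary antibody. Absorbance was read at 450 nm.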

[11] = molecular target: T1, Tumor necrosis factor ligand superfamily member 11 (Mus musculus); assay: Inhibition of recombinant mouse RANKL-induced NF-kappaB expression in nuclear extracts of mouse RAW264.7 cells assessed as decrease in ratio of NF-kappaB to TBP level at 5 uM preincubated for 1 hr followed by RANKL addition measured after 24 hrs by Western blot analysis relative to control; outline: as §2

| SMILES | viability at 24 h, 5 µM [1] | inhibition [2] | also measured |
| --- | --- | --- | --- |
| O=c1oc2ccc(-c3ccc(F)cc3F)cc2c(=O)n1-c1ccccc1C(F)(F)F | 95.5% | 31.6% |  |
| COc1cccc(-n2c(=O)oc3ccc(-c4ccc(F)cc4F)cc3c2=O)c1 | 106% | 30.8% |  |
| N#Cc1ccc(-n2c(=O)oc3ccc(-c4ccc(F)cc4F)cc3c2=O)cc1 | 108% | 29.4% |  |
| COc1ccc(-n2c(=O)oc3ccc(-c4ccc(F)cc4F)cc3c2=O)cc1OC | 103% | 21.2% |  |
| O=c1oc2ccc(-c3ccc(F)cc3F)cc2c(=O)n1-c1cccc(C(F)(F)F)c1 | 100% | 62.9% | inhibition [3]: Dose-dependent effect |
| O=c1oc2ccc(-c3ccc(F)cc3F)cc2c(=O)n1-c1ccc(F)cc1F | 96.5% | 42.3% |  |
| O=c1oc2ccc(-c3ccc(F)cc3F)cc2c(=O)n1-c1ccc(Cl)cc1F | 96.2% | 19.4% |  |
| O=c1oc2ccc(-c3ccc(F)cc3F)cc2c(=O)n1-c1ccc(F)c(F)c1 | 72.2% | 17.4% |  |
| C#Cc1cccc(-n2c(=O)oc3ccc(-c4ccc(F)cc4F)cc3c2=O)c1 | 88.4% | 57.5% | inhibition [4]: Active; inhibition [5]: Active; inhibition [3]: Dose-dependent effect; inhibition [6]: Active; inhibition [7]: Active |
| O=c1oc2ccc(-c3ccc(F)cc3F)cc2c(=O)n1-c1ccc(C(F)(F)F)cc1 | 103% | 16.9% |  |
| N#Cc1cccc(-n2c(=O)oc3ccc(-c4ccc(F)cc4F)cc3c2=O)c1 | 103% | 34% |  |
| O=c1oc2ccc(-c3ccc(F)cc3F)cc2c(=O)n1-c1cc(F)ccc1F | 86.6% | 86.8% | fold change (FC) [8]: 0.61; inhibition [4]: Active; inhibition [5]: Active; inhibition [3]: Dose-dependent effect; inhibition [9]: Dose-dependent effect; inhibition [6]: Active; inhibition [10]: Active; fold change (FC) [11]: 0.69; inhibition [7]: Active |
